Measurements published in ChEMBL document CHEMBL1811814, “Synthesis and evaluation of indole, pyrazole, chromone and pyrimidine based conjugates for tumor growth inhibitory activities--development of highly efficacious cytotoxic agents” (Eur J Med Chem, 2010).

What was measured:
Assay type in all cases: functional
SF-295 = test: Growth inhibition of human SF295 cells
IGROV-1 [1] = test: Growth inhibition of human IGROV1 cells
In short: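 Follow-up panel testing at five concentrations (10^-4, 10^-5, 10^-6, 10^-7 and 10^-8 M) across the 60 human tumor cell lines. GI50 was obtained for each line from the concentration-response data, with the panel average GI50 also reported.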

SK-MEL-5 [2] = test: Growth inhibition of human SK-MEL-5 cells
CAKI-1 = test: Growth inhibition of human Caki1 cells
UACC-257 = test: Growth inhibition of human UACC257 cells
ACHN [3] = test: Growth inhibition of human ACHN cells
KM12 = test: Growth inhibition of human KM12 cells
SNB-19 = test: Growth inhibition of human SNB19 cells assessed tumor cell growth at 10^-5 M; design: scale not given: the % may be the effect or the level left
In short: (§1)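 Single-dose screen at 10^-5 M across the 60 human tumor cell line panel, run to NCI standards. The value is the percent growth of each cell line in the presence of compound. Compounds active at this dose moved on to five-concentration testing (10^-4 to 10^-8 M).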

M14 [4] = test: Growth inhibition of human M14 cells
NCI-H522 = test: Growth inhibition of human NCI-H522 cells assessed tumor cell growth at 10^-5 M; design: scale not given: the % may be the effect or the level left
In short: (§2)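 NCI 60-human-tumor-cell-line panel screen. Each compound was tested at a single concentration of 10^-5 M, and percent growth of tumor cells was recorded for each cell line. Growth inhibition was expressed from these percent-growth values.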

LOX IMVI [5] = test: Growth inhibition of human LOXIMVI cells
SK-MEL-5 [6] = test: Growth inhibition of human SK-MEL-5 cells assessed tumor cell growth at 10^-5 M; design: scale not given: the % may be the effect or the level left; in short: as §2
SK-OV-3 [7] = test: Growth inhibition of human SKOV3 cells
SN12C = test: Growth inhibition of human SN12C cells
[8] = Growth inhibition of human Hs 578T cells assessed tumor cell growth at 10^-5 M; design: scale not given: the % may be the effect or the level left; in short: as §2
UO-31 [9] = test: Growth inhibition of human UO31 cells
[10] = Growth inhibition of human Hs 578T cells
IGROV-1 [11] = test: Growth inhibition of human IGROV1 cells assessed tumor cell growth at 10^-5 M; design: scale not given: the % may be the effect or the level left; in short: as §2
SNB-75 [12] = test: Growth inhibition of human SNB75 cells
TK-10 [13] = test: Growth inhibition of human TK10 cells
COLO 205 = test: Growth inhibition of human COLO205 cells
UO-31 [14] = test: Growth inhibition of human UO31 cells assessed tumor cell growth at 10^-5 M; design: scale not given: the % may be the effect or the level left; in short: as §1
LOX IMVI [15] = test: Growth inhibition of human LOXIMVI cells assessed tumor cell growth at 10^-5 M; design: scale not given: the % may be the effect or the level left; in short: as §2
K562 [16] = test: Growth inhibition of human K562 cells
ACHN [17] = test: Growth inhibition of human ACHN cells assessed tumor cell growth at 10^-5 M; design: scale not given: the % may be the effect or the level left; in short: as §2
HCT-15 = test: Growth inhibition of human HCT15 cells assessed tumor cell growth at 10^-5 M; design: scale not given: the % may be the effect or the level left; in short: as §2
OVCAR-4 = test: Growth inhibition of human OVCAR4 cells
U-251 = test: Growth inhibition of human U251 cells assessed tumor cell growth at 10^-5 M; design: scale not given: the % may be the effect or the level left; in short: as §1
NCI-H226 = test: Growth inhibition of human NCI-H226 cells assessed tumor cell growth at 10^-5 M; design: scale not given: the % may be the effect or the level left; in short: as §2
OVCAR-5 [18] = test: Growth inhibition of human OVCAR5 cells assessed tumor cell growth at 10^-5 M; design: scale not given: the % may be the effect or the level left; in short: as §2
TK-10 [19] = test: Growth inhibition of human TK10 cells assessed tumor cell growth at 10^-5 M; design: scale not given: the % may be the effect or the level left; in short: as §1
SF-539 = test: Growth inhibition of human SF539 cells assessed tumor cell growth at 10^-5 M; design: scale not given: the % may be the effect or the level left; in short: as §2
M14 [20] = test: Growth inhibition of human M14 cells assessed tumor cell growth at 10^-5 M; design: scale not given: the % may be the effect or the level left; in short: as §2
NCI/ADR-RES = test: Growth inhibition of human NCI/ADR-RES cells
HCT-116 = test: Growth inhibition of human HCT116 cells
SNB-75 [21] = test: Growth inhibition of human SNB75 cells assessed tumor cell growth at 10^-5 M; design: scale not given: the % may be the effect or the level left; in short: as §1
[22] = Growth inhibition of human RPMI8266 cells
HL-60(TB) = test: Growth inhibition of human HL-60(TB) cells assessed tumor cell growth at 10^-5 M; design: scale not given: the % may be the effect or the level left
In short: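 HL-60(TB), part of the 60-line panel, tested at a single concentration of 10^-5 M. The read-out is percent tumor cell growth relative to untreated growth.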

[23] = Growth inhibition of human […] cells assessed tumor cell growth at 10^-5 M; design: scale not given: the % may be the effect or the level left; in short: as §2
BT-549 = test: Growth inhibition of human BT549 cells assessed tumor cell growth at 10^-5 M; design: scale not given: the % may be the effect or the level left; in short: as §2
K562 [24] = test: Growth inhibition of human K562 cells assessed tumor cell growth at 10^-5 M; design: scale not given: the % may be the effect or the level left; in short: as §2
SW-620 = test: Growth inhibition of human SW620 cells assessed tumor cell growth at 10^-5 M; design: scale not given: the % may be the effect or the level left; in short: as §1
HOP-92 = test: Growth inhibition of human HOP92 cells assessed tumor cell growth at 10^-5 M; design: scale not given: the % may be the effect or the level left; in short: as §2
OVCAR-8 = test: Growth inhibition of human OVCAR8 cells assessed tumor cell growth at 10^-5 M; design: scale not given: the % may be the effect or the level left; in short: as §2
OVCAR-5 [25] = test: Growth inhibition of human OVCAR5 cells
SF-268 [26] = test: Growth inhibition of human SF268 cells assessed tumor cell growth at 10^-5 M; design: scale not given: the % may be the effect or the level left; in short: as §2
SF-268 [27] = test: Growth inhibition of human SF268 cells
SK-OV-3 [28] = test: Growth inhibition of human SKOV3 cells assessed tumor cell growth at 10^-5 M; design: scale not given: the % may be the effect or the level left; in short: as §2
MOLT-4 = test: Growth inhibition of human MOLT4 cells
SK-MEL-2 = test: Growth inhibition of human SK-MEL-2 cells assessed tumor cell growth at 10^-5 M; design: scale not given: the % may be the effect or the level left; in short: as §2
EKVX = test: Growth inhibition of human EKVX cells assessed tumor cell growth at 10^-5 M; design: scale not given: the % may be the effect or the level left; in short: as §2
[29] = read-out: LC50 (the source's name)

CC1=NN(c2cccc(Cl)c2)C(=O)/C1=C\c1c(O)ccc2ccccc12
GI50 (SF-295): 22.9 µM
CC50 (SF-295; [29]): > 100 µM
GI50 (IGROV-1 [1]): 26.9 µM
CC50 (IGROV-1 [1]; [29]): > 100 µM
GI50 (SK-MEL-5 [2]): > 100 µM
CC50 (SK-MEL-5 [2]; [29]): > 100 µM
GI50 (CAKI-1): > 100 µM
CC50 (CAKI-1; [29]): > 100 µM
GI50 (UACC-257): > 100 µM
CC50 (UACC-257; [29]): > 100 µM
GI50 (ACHN [3]): 16.9 µM
CC50 (ACHN [3]; [29]): > 100 µM
GI50 (KM12): > 100 µM
CC50 (KM12; [29]): > 100 µM
Activity (SNB-19): 31.43%
GI50 (M14 [4]): > 100 µM
CC50 (M14 [4]; [29]): > 100 µM
Activity (NCI-H522): -11.28%
GI50 (LOX IMVI [5]): > 100 µM
CC50 (LOX IMVI [5]; [29]): > 100 µM
Activity (SK-MEL-5 [6]): -82.5%
GI50 (SK-OV-3 [7]): 26.3 µM
CC50 (SK-OV-3 [7]; [29]): > 100 µM
GI50 (SN12C): > 100 µM
CC50 (SN12C; [29]): > 100 µM
Activity [8]: 82.15%
GI50 (UO-31 [9]): > 100 µM
CC50 (UO-31 [9]; [29]): > 100 µM
GI50 [10]: 32.3 µM
CC50 [10, 29]: > 100 µM
Activity (IGROV-1 [11]): 33.94%
GI50 (SNB-75 [12]): 0.9 µM
CC50 (SNB-75 [12]; [29]): > 100 µM
GI50 (TK-10 [13]): 34.6 µM
CC50 (TK-10 [13]; [29]): > 100 µM
GI50 (COLO 205): > 100 µM
LC50 (COLO 205): > 100 µM
Activity (UO-31 [14]): 66.56%
Activity (LOX IMVI [15]): -79.39%
GI50 (K562 [16]): 44.6 µM
CC50 (K562 [16]; [29]): > 100 µM
Activity (ACHN [17]): -36.07%
Activity (HCT-15): 49.94%
GI50 (OVCAR-4): > 100 µM
CC50 (OVCAR-4; [29]): > 100 µM
Activity (U-251): -10.7%
Activity (NCI-H226): 1.04%
Activity (OVCAR-5 [18]): 16.91%
Activity (TK-10 [19]): 17.23%
Activity (SF-539): 72.26%
Activity (M14 [20]): 18.24%
GI50 (NCI/ADR-RES): > 100 µM
CC50 (NCI/ADR-RES; [29]): > 100 µM
GI50 (HCT-116): > 100 µM
CC50 (HCT-116; [29]): > 100 µM
Activity (SNB-75 [21]): 10.3%
GI50 [22]: > 100 µM
CC50 [22, 29]: > 100 µM
Activity (HL-60(TB)): 104.49%
Activity [23]: 96.44%
Activity (BT-549): 90.21%
Activity (K562 [24]): 99.09%
Activity (SW-620): 30.97%
Activity (HOP-92): -2.07%
Activity (OVCAR-8): 22.34%
GI50 (OVCAR-5 [25]): > 100 µM
CC50 (OVCAR-5 [25]; [29]): > 100 µM
Activity (SF-268 [26]): 47.23%
GI50 (SF-268 [27]): 97.7 µM
CC50 (SF-268 [27]; [29]): > 100 µM
Activity (SK-OV-3 [28]): 28.27%
GI50 (MOLT-4): > 100 µM
LC50 (MOLT-4): > 100 µM
Activity (SK-MEL-2): 38.07%
Activity (EKVX): 51.27%
